# MC4R antagonist: antagonists of human melanocortin 4 receptor (MC4R); P32245; MC4R-expressing cells, MTII-stimulated cAMP, LANCE TR-FRET; inhibition, % at 6.5 µM; hit rate 0.48% among 360,000; AID 540295;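 active means inhibition above its plate's cutoff, the mean of tested wells on that plate plus 3 SD, cut at about 29% in these data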;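 further: 0% = Melanotan II alone and 100% = Melanotan II plus saturating MCL0020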
# Target sequence (P32245 whole entry, looked up): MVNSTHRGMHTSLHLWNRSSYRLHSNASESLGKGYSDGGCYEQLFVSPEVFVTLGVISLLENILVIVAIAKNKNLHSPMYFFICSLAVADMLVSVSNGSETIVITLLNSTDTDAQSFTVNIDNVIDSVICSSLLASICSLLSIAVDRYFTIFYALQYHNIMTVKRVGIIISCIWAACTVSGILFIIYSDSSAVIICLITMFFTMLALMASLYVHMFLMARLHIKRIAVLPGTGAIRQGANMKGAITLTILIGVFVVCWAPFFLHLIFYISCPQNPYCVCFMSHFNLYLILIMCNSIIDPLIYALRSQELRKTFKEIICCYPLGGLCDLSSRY
#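 Assay system: U2OS-MC4R stable cell line; Also added: Melanotan II; Technique: Eu-cAMP/anti-cAMP TR-FRET, emission 671 nm; Times: 30-min compound, 1-h challenge, 1-h detection, room temperature.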
# SMARCA2 act: activators of SMARCA2 function; activation, % at 9.1 µM; MG213 cells, MMTV-luciferase reporter, dexamethasone, overnight; AID 652017; hit rate 1% among 370,000; in the data active means activation above about 7.8%;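 further: 0% = vehicle wells and 100% = reference activator wells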
# ATG4B inh: inhibitors of human ATG4B cysteine protease. ATG4B cleavage of LC3-PLA2, NBD-HPC fluorescence, 1 h. inhibition, % at 8.33 µM. hit rate 0.51% among 340,000. AID 504462; in the data active means inhibition above about 40%
# MC4R barr agon: activates human MC4R beta-arrestin recruitment. P32245. U2OS MC4R beta-arrestin complementation, luminescence; percent of melanotan II response, DMSO zero. activation, % at 8.9 µM. hit rate 0.98% among 360,000. AID 540308;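 active means activation above a per-plate cutoff, the mean activation of sample wells on that plate plus 3 SD, cut at about 8% in these data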
# MPTP block: blocks calcium-induced mitochondrial swelling | isolated mouse mitochondria, Ca2+ swelling absorbance, 30 min | hit rate 1.4% among 360,000 | inhibition, % at 10 µM | AID 602449;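 active means inhibition of 50% or more, scaled per plate between neutral and stimulator controls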;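 further: 0% = DMSO wells given calcium and 100% = 1 mM EGTA wells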
# * hit, by the source's call; · = no result shown. An excerpt weighted towards active compounds, which were near 4.1% of everything screened.
SMILES,MC4R antagonist,SMARCA2 act,ATG4B inh,MC4R barr agon,MPTP block
CC1CCN(S(=O)(=O)c2ccc3c(c2)C(=NO)c2cc(S(=O)(=O)N4CCC(C)CC4)ccc2-3)CC1,3,0,-8,34*,0
Cc1cccc(-c2n[nH]c(=S)n2/N=C/c2cccs2)c1,25,6,14,0,0
COc1ccc2nc(NC(=O)Cn3cnc4ccccc4c3=O)sc2c1,16,1,-4,8.3*,1
CC1(C)SC(=S)N(/N=C/c2ccc(O)cc2)C1N(O)C(=O)Nc1ccc([N+](=O)[O-])cc1 (stereo not given),8,-1,-11,-1,3
COc1ccc(C(=O)NC(=S)Nc2ccc([N+](=O)[O-])cc2C)cc1OC,-1,-2,2,8.9*,0
O=C(OCC(=O)N1CCCCC1)c1c[nH]c2ccccc12,2,7.8*,-4,3,0
COc1ccc(/C=N\n2nnc3ccccc32)cc1,10,7,-7,9.0*,4
O=C(Nc1ccc2c(c1)OCO2)OC1CCC12CCCCC2 (stereo not given),·,2,·,·,·
Clc1ccccc1Cn1ccc2ccc(-c3ccc4ccn(Cc5ccccc5Cl)c4c3)cc21,·,-2,·,·,·
CCOC(=O)c1cnc2ccc(OCC)cc2c1N1CCN(c2ccccc2OC)CC1,32*,·,-2,1,1
COc1ccc(O)c(C(=O)CC(=O)c2cccnc2)c1,1,13*,8,2,-4
Cc1ccc(OCc2nc(-c3cccs3)no2)c([N+](=O)[O-])c1,-7,7.9*,4,0,-1
O=C(COC(=O)COc1cccc(C(F)(F)F)c1)NC(=O)NC1CCCCC1,-2,-2,-4,8.7*,0
COc1ccc(-c2nnn(CC(=O)NCc3ccc4c(c3)OCO4)n2)cc1OC,8,0,-7,-5,-1
CCc1ccc(OCC(=O)Nc2ccc(S(=O)(=O)N3CCCC3)cc2)c(Br)c1,14,0,-9,21*,-1
Cc1ccccc1CSCCNC(=O)c1ccccc1,2,-2,5,0,2
O=C(COC(=O)c1n[nH]c2ccccc12)Nc1ccc(Cl)cc1[N+](=O)[O-],-10,2,26,9.1*,-1
COC(=O)C1CN(Cc2ccc(OC)cc2)CCS(=O)(=O)N1Cc1ccc(C(F)(F)F)cc1 (stereo not given),·,-1,·,·,·
O=C(N[C@@H](Cc1ccccc1)C(=O)OCC(=O)N1CCOCC1)c1cccs1,13,0,-5,-1,0
O=C(Nc1ccc(Cl)cc1)Nc1ccc(S(=O)(=O)Nc2ncccn2)cc1,18,-3,6,2,-1
N/C(Cc1ccc(Cl)c(Cl)c1)=N\OC(=O)c1cccs1,-7,5,5,8.6*,0
CCOc1ccc(/C=C/C(=O)Nc2ccc(N3CCOCC3)cc2)cc1,8,2,2,8.9*,3
C/C(=N\NC(=O)CNc1cccc(C(F)(F)F)c1)c1cccc(Br)c1,3,-1,-7,-1,3
Cc1ccc(-c2nnc(SCC(=O)Nc3ccc4c(c3)OCCO4)n2-c2ccc(Cl)cc2)cc1,·,6,·,·,·
CN(C)CCCNc1cc(C(C)(C)C)nc2c(-c3ccc(Cl)cc3)cnn12,0,-3,7,8.3*,-7
SMILES,MC4R antagonist,SMARCA2 act,ATG4B inh,MC4R barr agon,MPTP block
CCN(CC)C(=O)CC[C@H]1CC[C@]2(CCCN(S(=O)(=O)c3ccccc3)C2)O1,·,-3,·,·,·
O=C(NC(C(=O)N/N=C/c1ccccn1)c1n[nH]c(=O)c2ccccc12)c1ccccc1 (stereo not given),1,7.9*,-5,0,0
Cc1cc(OCC(C)CN2CCC(C(O)(c3ccccc3)c3ccccc3)CC2)ccc1Br (stereo not given),·,-5,·,·,·
CCCOC(=O)c1ccc(Oc2cn[nH]c2-c2ccc(O)cc2O)cc1,-4,-5,10,9.5*,44
COc1ccc(-c2cc(C(=O)NCC(c3ccccc3)N(C)C)c3ccccc3n2)cc1OC (stereo not given),19,0,-10,0,1
C[C@H](CO)N1C[C@H](C)[C@@H](CN(C)C(=O)Nc2ccc3c(c2)OCO3)OCc2cn(nn2)CCCC1=O,·,0,·,·,·
CC(C)(C)c1ccc(-c2nnc(SCc3ccccc3)n2Cc2ccco2)cc1,·,-7,·,·,·
O=C(Nc1ccc(S(=O)(=O)N2CCCC2)cc1)c1ccc(Br)o1,9,-2,-5,-1,-1
Cc1ccc(SCc2ccc(C(=O)Nc3cccc([N+](=O)[O-])c3)cc2)cc1,3,0,-9,27*,12
Cc1ccc(NC(=O)CSc2nnc3ccccn23)c(Cl)c1,9,7.9*,·,-2,0
CCCCn1c(N)c(N(CC)C(=O)c2cc3c(s2)CCCCC3)c(=O)[nH]c1=O,-1,-3,8,-2,-4
COc1ccc(CC(=O)NNC(=O)c2ccc(SCc3cc(F)ccc3F)c([N+](=O)[O-])c2)cc1,4,-2,-6,9.0*,0
S=C(Nc1ccc(Cl)cc1)c1nc2ccccc2s1,-3,2,2,8.6*,1
Cc1cc(C)c2sc(N(CCN(C)C)C(=O)CCS(=O)(=O)c3ccccc3)nc2c1,2,2,-2,9.2*,2
Cc1ccc(-c2nc3ccccc3s2)cc1NC(=O)c1ccc2c(c1)OCO2,38*,-2,10,-2,1
CCOC(=O)NC[C@@]1(C(=O)OC)CC(=O)N(C)[C@@H]1c1ccccc1,·,-1,·,·,·
CCn1c(/C=C/c2ccccc2)nc2ccccc2c1=O,0,-1,12,1,0
CCCCc1nnc(NC(=O)c2oc3ccccc3c2C)s1,-1,-1,14,9.1*,1
CCOC(=O)N1CCN(C(=O)C[C@H]2C[C@@]3(C(=O)OC)C(=C[C@H](C(C)C)O[C@@H]3C3CC3)N(Cc3cccc4ccccc34)C2=O)CC1,·,-4,·,·,·
CCCCN(C)CC(O)Cn1cc(/C=C/C(=O)c2ccc(C)cc2)c2ccccc21 (stereo not given),-2,-1,-5,13*,1
